Reference: ChEMBL document CHEMBL5096186, “Design, Synthesis, and Biological Evaluation of Novel Pyrimido[4,5-b]indole Derivatives Against Gram-Negative Multidrug-Resistant Pathogens” (J Med Chem, 2021)
Converted amounts (≈) assume the structure as drawn. The source made the active and inactive calls. The calls are words filed in the database; no cut-off is given here.

Experiments:
[1] = biological target: T1, hERG (KCNH2) potassium channel (Homo sapiens, UniProt Q12809); test: Inhibition of hERG potassium channel assessed as maximum inhibition rate at 40 uM at -80 mV holding potential incubated for 120 seconds by whole cell-automated voltage clamp analysis assay relative to control; type: toxicity; conditions: time 120 sec
T1 sequence (Q12809 whole entry): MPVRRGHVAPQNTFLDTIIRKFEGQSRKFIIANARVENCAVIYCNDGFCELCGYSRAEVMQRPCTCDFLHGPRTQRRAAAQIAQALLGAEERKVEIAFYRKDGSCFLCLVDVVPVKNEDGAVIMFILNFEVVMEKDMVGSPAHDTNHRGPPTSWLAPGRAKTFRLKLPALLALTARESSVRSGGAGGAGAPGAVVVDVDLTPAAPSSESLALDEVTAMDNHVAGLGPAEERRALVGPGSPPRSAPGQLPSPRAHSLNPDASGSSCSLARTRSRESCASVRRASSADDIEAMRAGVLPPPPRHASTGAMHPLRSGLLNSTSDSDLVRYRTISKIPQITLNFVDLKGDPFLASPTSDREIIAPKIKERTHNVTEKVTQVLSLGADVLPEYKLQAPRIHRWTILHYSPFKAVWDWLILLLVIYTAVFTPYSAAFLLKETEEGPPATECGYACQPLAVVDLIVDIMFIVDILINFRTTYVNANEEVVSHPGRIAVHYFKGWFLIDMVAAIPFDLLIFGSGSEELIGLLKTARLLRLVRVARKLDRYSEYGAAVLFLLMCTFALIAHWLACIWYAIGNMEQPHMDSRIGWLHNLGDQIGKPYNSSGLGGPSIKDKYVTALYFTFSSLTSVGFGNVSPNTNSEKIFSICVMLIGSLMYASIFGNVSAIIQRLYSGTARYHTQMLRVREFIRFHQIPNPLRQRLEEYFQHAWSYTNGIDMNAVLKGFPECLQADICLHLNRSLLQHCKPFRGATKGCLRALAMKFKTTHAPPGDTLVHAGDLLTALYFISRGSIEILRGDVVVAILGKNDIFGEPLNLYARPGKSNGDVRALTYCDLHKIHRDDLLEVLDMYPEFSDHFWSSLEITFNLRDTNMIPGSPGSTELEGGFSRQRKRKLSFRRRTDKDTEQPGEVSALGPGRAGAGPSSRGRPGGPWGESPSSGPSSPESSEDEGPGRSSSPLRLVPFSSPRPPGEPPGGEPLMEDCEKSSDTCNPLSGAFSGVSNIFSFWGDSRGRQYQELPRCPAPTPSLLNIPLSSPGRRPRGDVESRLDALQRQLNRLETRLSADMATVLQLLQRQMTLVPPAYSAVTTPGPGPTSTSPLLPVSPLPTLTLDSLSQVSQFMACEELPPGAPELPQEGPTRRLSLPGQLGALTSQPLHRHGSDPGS
In short: (§1)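 Automated whole-cell patch clamp, holding potential −80 mV. Voltage protocol applied every 20 s. Baseline set with external solution containing 0.1% DMSO and stabilised 3 min. Compound applied until steady state, at least 3 min, then washout. Maximum tested concentration 40 μM, or 3 μM for cisapride as positive control.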

[2] = biological target: Voltage-gated inwardly rectifying potassium channel KCNH2 (Homo sapiens, UniProt Q12809); test: Inhibition of hERG potassium channel assessed as […] at -80 mV holding potential incubated for 120 seconds by whole cell-automated voltage clamp analysis assay; type: toxicity; in short: as §1
Sequence of Voltage-gated inwardly rectifying potassium channel KCNH2 (Q12809 whole entry): as above

Escherichia coli [3] = test: Antibacterial activity against ESBL-producing multidrug resistant Escherichia coli assessed as reduction in bacterial growth incubated for 18 to 20 hrs by CLSI based microdilution method; type: functional; conditions: time 18-20 hrs
In short: (§2)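 Broth microdilution per CLSI. Compounds dissolved in DMSO (levofloxacin and meropenem in water) as 64 μg/mL stock, then serial twofold dilutions in broth giving 64 to 0.008 μg/mL. […] Clinical isolates tested as several strains per group; racemic GP-1 served as positive control; values given as MIC ranges.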

Escherichia coli [4] = test: Antibacterial activity against multidrug resistant wild type Escherichia coli ATCC BAA-2340 assessed as reduction in bacterial growth incubated for 18 to 20 hrs by CLSI based microdilution method; type: functional; conditions: time 18-20 hrs; in short: as §2
Escherichia coli [5] = test: Antibacterial activity against multidrug resistant wild type Escherichia coli NCTC 13353 assessed as reduction in bacterial growth incubated for 18 to 20 hrs by CLSI based microdilution method; type: functional; conditions: time 18-20 hrs; in short: as §2
Klebsiella pneumoniae [6] = test: Antibacterial activity against KPC2-producing multidrug resistant Klebsiella pneumoniae assessed as reduction in bacterial growth incubated for 18 to 20 hrs by CLSI based microdilution method; type: functional; conditions: time 18-20 hrs; in short: as §2
Klebsiella pneumoniae [7] = test: Antibacterial activity agains wild type Klebsiella pneumoniae ATCC BAA-1705 assessed as reduction in bacterial growth incubated for 18 to 20 hrs by CLSI based microdilution method; type: functional; conditions: time 18-20 hrs
In short: (§3)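 CLSI broth microdilution. Compounds in DMSO (levofloxacin and meropenem in water), serial twofold dilutions in broth, 64 to 0.008 μg/mL. […] Results reported as MIC ranges across strains.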

Klebsiella pneumoniae [8] = test: Antibacterial activity agains wild type Klebsiella pneumoniae ATCC BAA-2470 assessed as reduction in bacterial growth incubated for 18 to 20 hrs by CLSI based microdilution method; type: functional; conditions: time 18-20 hrs; in short: as §2
Acinetobacter baumannii [9] = test: Antibacterial activity agains OXA23-producing multidrug resistant Acinetobacter baumannii assessed as reduction in bacterial growth incubated for 18 to 20 hrs by CLSI based microdilution method; type: functional; conditions: time 18-20 hrs; in short: as §2
Acinetobacter baumannii [10] = test: Antibacterial activity against wild type Acinetobacter baumannii NCTC 13304 assessed as reduction in bacterial growth incubated for 18 to 20 hrs by CLSI based microdilution method; type: functional; conditions: time 18-20 hrs; in short: as §2
Pseudomonas aeruginosa [11] = test: Antibacterial activity against IMP4-producing multidrug resistant Pseudomonas aeruginosa assessed as reduction in bacterial growth incubated for 18 to 20 hrs by CLSI based microdilution method; type: functional; conditions: time 18-20 hrs; in short: as §2
Pseudomonas aeruginosa [12] = test: Antibacterial activity against wild type Pseudomonas aeruginosa ATCC 27853 assessed as reduction in bacterial growth incubated for 18 to 20 hrs by CLSI based microdilution method; type: functional; conditions: time 18-20 hrs; in short: as §3
[13] = Metabolic stability in rat liver microsome assessed as elimination half life at 0.1 uM in presence of NADPH incubated upto 60 mins by LC-MS/MS analysis; type: ADME; conditions: liver microsomes, read-out: beta t1/2
In short: (§4)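 Compound at 0.1 μM final, in 0.01% DMSO with 0.005% BSA. Incubated with rat or human liver microsomes at 0.33 mg/mL in 0.1 M Tris-HCl, pH 7.4, with 5 mM MgCl₂ and 1 mM NADPH, at 37 °C. Samples at 0, 7, 17, 30 and 60 min quenched with cold methanol and analysed by LC-MS/MS. Half-life, Cl_int and MF% derived as previously described.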

[14] = Metabolic stability in human liver microsome assessed as elimination half life at 0.1 uM in presence of NADPH incubated upto 60 mins by LC-MS/MS analysis; type: ADME; conditions: liver microsomes, read-out: beta t1/2; in short: as §4
[15] = Metabolic stability in rat liver microsome assessed as intrinsic clearance at 0.1 uM in presence of NADPH incubated upto 60 mins by LC-MS/MS analysis; type: ADME; conditions: microsomes, 1 h; in short: as §4
[16] = Metabolic stability in human liver microsome assessed as intrinsic clearance at 0.1 uM in presence of NADPH incubated upto 60 mins by LC-MS/MS analysis; type: ADME; conditions: microsomes, 1 h; in short: as §4
[17] = Metabolic stability in rat liver microsome assessed as metabolic bioavailability at 0.1 uM in presence of NADPH incubated upto 60 mins by LC-MS/MS analysis; type: ADME; conditions: liver microsomes; in short: as §4
[18] = Metabolic stability in human liver microsome assessed as metabolic bioavailability at 0.1 uM in presence of NADPH incubated upto 60 mins by LC-MS/MS analysis; type: ADME; conditions: liver microsomes; in short: as §4
[19] = AUC (0 to infinity) in Sprague-Dawley rat at 5 mg/kg, iv measured upto 24 hrs by LC-MS/MS analysis; type: ADME, organism-based; parameters: time < 24 hrs, dose 5 mg/kg, route iv; conditions: in vivo
In short: (§5)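 Male Sprague-Dawley rats, n = 3 per group, single intravenous dose. For 4 mg/kg: 180–280 g rats, vehicle 5% DMSO + 5% EtOH + 40% PEG300 + 50% saline, blood from the retrobulbar vein at 0.05–24 h. For 5 and 20 mg/kg: 180–300 g rats, vehicle 5% DMSO + 5% solutol + 90% saline, sampled at 0.083–24 h. Plasma quantified by LC/MS/MS. Parameters from mean plasma concentration by noncompartmental analysis; values are mean ± standard deviation.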

[20] = AUC (0 to infinity) in Sprague-Dawley rat at 20 mg/kg, iv measured upto 24 hrs by LC-MS/MS analysis; type: ADME, organism-based; parameters: dose 20 mg/kg, time < 24 hrs, route iv; conditions: in vivo; in short: as §5
[21] = Elimination half life in Sprague-Dawley rat at 5 mg/kg, iv measured upto 24 hrs by LC-MS/MS analysis; type: ADME, organism-based; conditions: in vivo, read-out: beta t1/2 (converted); in short: as §5
[22] = Elimination half life in Sprague-Dawley rat at 20 mg/kg, iv measured upto 24 hrs by LC-MS/MS analysis; type: ADME, organism-based; conditions: in vivo, read-out: beta t1/2 (converted); in short: as §5
[23] = MRT in Sprague-Dawley rat at 5 mg/kg, iv measured upto 24 hrs by LC-MS/MS analysis; type: ADME, organism-based; conditions: in vivo; in short: as §5
[24] = MRT in Sprague-Dawley rat at 20 mg/kg, iv measured upto 24 hrs by LC-MS/MS analysis; type: ADME, organism-based; conditions: in vivo; in short: as §5
[25] = Clearance in Sprague-Dawley rat at 5 mg/kg, iv measured upto 24 hrs by LC-MS/MS analysis; type: ADME, organism-based; conditions: in vivo; in short: as §5
[26] = Clearance in Sprague-Dawley rat at 20 mg/kg, iv measured upto 24 hrs by LC-MS/MS analysis; type: ADME, organism-based; conditions: in vivo; in short: as §5
[27] = Volume of distribution at the steady state in Sprague-Dawley rat at 5 mg/kg, iv measured upto 24 hrs by LC-MS/MS analysis; type: ADME, organism-based; conditions: in vivo, read-out: Vdss; in short: as §5
[28] = Volume of distribution at the steady state in Sprague-Dawley rat at 20 mg/kg, iv measured upto 24 hrs by LC-MS/MS analysis; type: ADME, organism-based; conditions: in vivo, read-out: Vdss; in short: as §5
[29] = Cytotoxicity against human L02 cells assessed as cell viability measured for 48 hrs by CCK-8 assay; type: toxicity, cell-based
In short: (§6)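 Cells seeded at 1 × 10⁴ per well and grown for 48 h. Then exposed to test articles at 1–200 μM for another 48 h (n = 6). Viability by CCK-8 added for 2 h, absorbance read at 450 nm. CC50 calculated and reported as the mean.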

[30] = Cytotoxicity against human HEK293 cells assessed as cell viability measured for 48 hrs by CCK-8 assay; type: toxicity, cell-based; in short: as §6
Acinetobacter baumannii [31] = test: Antibacterial activity against OXA23-producing multidrug resistant Acinetobacter baumannii infected in iv dosed kunming mouse measured after 24 hrs; type: functional, organism-based; conditions: dose 10-30 mg/kg, DDE = dose-dependent effect
In short: (§7)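 Neutropenic thigh model in Kunming mice (18−22 g, half male/half female; 8 per dosed group, 13 vehicle). Cyclophosphamide given ip 4 days (150 mg/kg) and 1 day (100 mg/kg) before infection. Right posterior thigh injected im with 0.1 mL of 10⁷ cfu/mL OXA-23 MDR A. baumannii clinical isolate. Iv tail dosing at 10, 20, 30 mg/kg 2 h post-infection; levofloxacin 30 mg/kg iv; saline vehicle. Thighs homogenised in saline for cfu after 24 h.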

Acinetobacter baumannii [32] = test: Bactericidal activity against OXA23-producing multidrug resistant Acinetobacter baumannii infected in dosed kunming mouse at 30 mg/kg, iv measured after 24 hrs; type: functional, organism-based; in short: as §7
[33] = biological target: T1, hERG (KCNH2) potassium channel; test: Inhibition of hERG potassium channel assessed as maximum inhibition rate at 3 uM at -80 mV holding potential incubated for 120 seconds by whole cell-automated voltage clamp analysis assay relative to control; type: toxicity; conditions: time 120 sec; in short: as §1

## CNc1cc(F)cc2c1[nH]c1nc(Oc3cnc(C)nc3)nc(N3CC(=C(C)[C@@H](C)N)C3)c12
[1]
  inhibition at 2 min, 40 µM: 18.3%
[2]
  IC50: > 40 µM
Escherichia coli [3]
  MIC: 0.5 µg/mL (≈ 1.11 µM)
Escherichia coli [4]
  MIC: 0.5 µg/mL (≈ 1.11 µM)
Escherichia coli [5]
  MIC: 0.125 µg/mL (≈ 0.279 µM)
Klebsiella pneumoniae [6]
  MIC: 2 µg/mL (≈ 4.46 µM)
Klebsiella pneumoniae [7]
  MIC: 4 µg/mL (≈ 8.92 µM)
Klebsiella pneumoniae [8]
  MIC: 2 µg/mL (≈ 4.46 µM)
Acinetobacter baumannii [9]
  MIC: 0.25 µg/mL (≈ 0.557 µM)
Acinetobacter baumannii [10]
  MIC: 0.25 µg/mL (≈ 0.557 µM)
Pseudomonas aeruginosa [11]
  MIC: 4 µg/mL (≈ 8.92 µM)
Pseudomonas aeruginosa [12]
  MIC: 2 µg/mL (≈ 4.46 µM)
[13]
  half-life at 0.1 µM: 8.3 min
[14]
  half-life at 0.1 µM: 1.23 h
[15]
  CLH: 252 mL/min/g
[16]
  CLH: 28.4 mL/min/g
[17]
  Fh at 1 h, 0.1 µM: 15%
[18]
  Fh at 1 h, 0.1 µM: 40.8%
[19]
  AUC(0-inf): 1100 ng·h/mL
[20]
  AUC(0-inf): 5790 ng·h/mL
[21]
  half-life: 8.5 h
[22]
  half-life: 5.9 h
[23]
  MRT: 7.8 h
[24]
  MRT: 3.1 h
[25]
  clearance: 76.6 mL/min/kg
[26]
  clearance: 57.7 mL/min/kg
[27]
  Vd: 35.7 L/kg
[28]
  Vd: 10.8 L/kg
[29]
  CC50 at 48 h: 16 µM
[30]
  CC50 at 48 h: 19 µM
Acinetobacter baumannii [31]
  Activity: Dde
Acinetobacter baumannii [32]
  Activity: Active

## COc1cc(N)c(Cl)cc1C(=O)NC1CCN(CCCOc2ccc(F)cc2)CC1OC (stereo not drawn) [CISAPRIDE MONOHYDRATE]
[33]
  inhibition at 2 min, 3 µM: 97.7%
